Shown are actives, neighbours in structure and some others; about 2.6% of the full set was active somewhere.
ARFGAP1 inhibitor = inhibits rat ARF GTPase activating protein 1; Q62848; Arfgap1-stimulated ARF1 GTP hydrolysis, GDP FP detection; inhibition, % at 16.5 µM; 360,000 compounds, 0.26% hits; AID 651572;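 active = inhibition above a per-plate limit, mean inhibition of low control wells plus 3 SD, cut at about 25% in these data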;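 also: 0% = DMSO wells with enzyme and 100% = wells lacking Arfgap1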
Target sequence (Q62848 1-136 limits assumed): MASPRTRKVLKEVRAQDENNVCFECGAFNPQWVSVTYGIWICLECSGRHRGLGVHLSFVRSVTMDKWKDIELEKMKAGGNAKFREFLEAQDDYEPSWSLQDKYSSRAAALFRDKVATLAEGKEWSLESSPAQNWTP
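Assay system: Rat Arfgap1 GAP domain (His6, aa 1-136), purified enzyme | Buffer or medium: HEPES 25 mM pH 7.5, NaCl 150 mM, MgCl2, DTT | Schedule: GTP hydrolysis reaction 2 h at 25 °C | Signal: FP of antibody-bound GDP Alexa 633 tracer, ex 620/em 688 nm | Measure: Percent inhibition of Arfgap1-stimulated GTP hydrolysis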
ASAP1 inh = inhibitors of human ASAP1 ArfGAP activity; Q9ULH1; ASAP1-stimulated ARF1 GTP hydrolysis, GDP FP detection; inhibition, % at 16.5 µM; 360,000 compounds, 0.19% hits; AID 624377; in the data active = inhibition above about 25%;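 also: 0% = vehicle with enzyme and substrate and 100% = no enzyme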
Target sequence (Q9ULH1 325-724 limits assumed): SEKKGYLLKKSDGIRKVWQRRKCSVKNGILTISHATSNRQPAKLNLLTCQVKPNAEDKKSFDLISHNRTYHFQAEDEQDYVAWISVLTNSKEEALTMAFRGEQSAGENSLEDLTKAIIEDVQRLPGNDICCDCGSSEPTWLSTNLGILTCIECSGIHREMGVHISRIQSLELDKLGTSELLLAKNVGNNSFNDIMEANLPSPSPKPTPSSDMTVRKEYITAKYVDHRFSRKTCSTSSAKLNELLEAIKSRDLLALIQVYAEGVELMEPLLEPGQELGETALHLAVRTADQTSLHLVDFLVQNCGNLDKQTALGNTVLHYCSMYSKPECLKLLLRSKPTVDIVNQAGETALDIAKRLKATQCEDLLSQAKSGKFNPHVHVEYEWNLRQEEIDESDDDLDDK
esBAF inh = inhibitors of esBAF chromatin remodeling in mouse ES cells; Bmi1-luciferase knock-in reporter, 24 h; 100% = twice the neutral-well signal; reporter increase, % at 12.5 µM; 350,000 compounds, 2% hits; in the data active = activation above about 40%; inconclusive = no clear call, values can overlap the other calls;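 also: 0% = median of the plate's neutral control wells and 100% = double that signal; a rise in the Bmi1 reporter signal indicates esBAF inhibition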
SMARCA2 activ = increases SMARCA2 function in MMTV reporter cells; MG213 cells, MMTV-luciferase reporter, dexamethasone, overnight; activation, % at 9.1 µM; 370,000 compounds, 1% hits; AID 652017; in the data active = activation above about 7.8%;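 also: 0% = vehicle wells and 100% = reference activator wells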
SMARCA2 act conf = SMARCA2 activation, confirmation screen | AID 652260 | shares compounds with SMARCA2 activ | activation, % at 9.1 µM | MG213 cells, MMTV-luciferase with dexamethasone, luminescence, overnight; MG213 cells expressing E1A, Rb sequestered; DMSO wells 0%, reference activator 100% | 3,500 compounds, 30% hits;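 active = activation above its plate's cutoff, the mean activation of tested wells plus 3 SD, cut at about 7.9% in these data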
VP16 Luc act = GAL4-VP16 reporter activation counter-screen; AID 686939; 3,500 compounds, 41% hits; shares compounds with SMARCA2 activ; HEK293 GAL4-VP16 pG5luc reporter, luciferase luminescence; scaled: DMSO wells 0%, SAHA wells 100%; activation, % at 9.1 µM;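 active = activation above the solvent-only control well mean plus 3 SD, averaged across control plates, cut at about 5.2% in these data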
The depositor's hits bear a star; ? = inconclusive; / = no result given.

SMILES	ARFGAP1 inhibitor	ASAP1 inh	esBAF inh	SMARCA2 activ	SMARCA2 act conf	VP16 Luc act
CO[C@@H]1CN(C)C(=O)c2cc(NC(=O)C3CC3)ccc2OC[C@H](C)N(C(C)=O)C[C@@H]1C	/	/	4	/	/	/
C[C@H]1CN([C@@H](C)CO)C(=O)c2cc(C#CC3CCCC3)cnc2O[C@@H]1CN(C)C(=O)Nc1ccccc1	/	/	-5	/	/	/
COC(=O)C1=C(C)N(Cc2ccccc2C(F)(F)F)C(=NCc2cccc(C(F)(F)F)c2)NC1c1ccc(C(F)(F)F)cc1 (stereo not drawn)	3	6	/	10*	-7	0
CCCNC(=O)N1C[C@H](O)COC[C@@H]2O[C@@H](CC(=O)N[C@@H]3CCN(Cc4ccccc4)C3)CC[C@H]21	/	/	2	/	/	/
Cc1ccc(-c2noc(-c3ccoc3C)n2)cc1	-4	-11	34	10*	8.2*	10*
Cc1ccc(NC(=O)c2ccccc2Cl)c(Cl)c1	-8	-15	39	13*	11*	5.5*
O=C(Nc1ccc2c(c1)OCCO2)c1c(Cl)cccc1Cl	-3	-4	10	-1	/	/
CC(C)[C@H](N)C(=O)N[C@H]1CCC2C3CC=C4C[C@@H](O)CC[C@]4(C)C3CC[C@@]21C (stereo partly drawn)	-1	-7	-67	19*	44*	2
CN(C)CCCNC(=O)c1ccccn1	-2	0	-1	8.4*	-4	0
Cc1ccc(OCc2csc(N)n2)cc1	-2	4	/	1	/	/
Cc1ccc(S(=O)(=O)N2CC[C@@H]3[C@H](CO)N(C)c4ccc(C#Cc5cccnc5)cc4[C@@H]32)cc1	/	/	9	/	/	/
Cn1c2ccccc2c(=O)c2cc(C#CC3(O)CCCCC3)ccc21	-15	-1	-63	0	/	/
CCOC(=O)c1sc(=NC(=O)c2ccc(C)cc2)n(C)c1C	13	4	/	6	/	/
Cc1cc(C)c2c(N)c3ccccc3nc2n1	-10	-12	3	19*	30*	-1
COc1ccc(Cc2nc3ccc(C(=O)NCc4cc(C)no4)cc3o2)cc1	8	19	65*	10*	2	5.7*
CC(C)(C)c1ccc(-c2nnc(N)s2)cc1	-8	-3	30	2	/	/
Cc1cc(N=Nc2c(O)c3ccccc3[nH]c2=O)ccc1N=Nc1ccc(C(=O)N(C)C)cc1	8	6	1	-2	/	/
COc1ccccc1C(=O)Nc1ccc2c(c1)OCCO2	-3	16	59*	8.1*	7	11*
COc1ccc(CCC2(C)NC(=O)NC2=O)cc1 (stereo not drawn)	10	-1	-4	8.1*	1	2
O=C(Nc1cccc(O)c1)c1c(O)c2ccccc2[nH]c1=O	6	7	-4	10*	7	9.3*
CCCN(C)C[C@@H]1Oc2cc(-c3ccccc3C)ccc2S(=O)(=O)N([C@H](C)CO)C[C@@H]1C	/	/	-6	/	/	/
O=C(Nc1ccc(NC(=O)c2ccco2)nc1)c1cccnc1	-11	11	/	8.7*	9.1*	12*
COc1ccccc1-c1cnc2c(c1)C(=O)N([C@@H](C)CO)C[C@@H](C)[C@@H](CN(C)Cc1cncnc1)O2	/	/	-1	/	/	/
O=C(C[C@@H]1CC[C@@H]2[C@H](COC[C@H](O)CN2Cc2cccc(C(F)(F)F)c2)O1)NCCc1ccccc1	/	/	-4	/	/	/
O=C(NCCc1ccncc1)[C@H]1[C@H](CO)[C@H]2Cn3c(cccc3=O)[C@@H]1N2Cc1ccccc1F	/	/	-2	/	/	/
SMILES	ARFGAP1 inhibitor	ASAP1 inh	esBAF inh	SMARCA2 activ	SMARCA2 act conf	VP16 Luc act
C[C@H]1CN([C@@H](C)CO)C(=O)c2cc(-c3ccccc3)cnc2O[C@H]1CN(C)C(=O)NC1CCCC1	/	/	-4	/	/	/
Clc1ccc(OCCN2CCCCC2)cc1Cl	7	5	6	-1	/	/
O=C(C[C@H]1CC[C@@H]2[C@H](COC[C@@H](O)CN2C(=O)c2ccncc2)O1)NCc1cccc(F)c1	/	/	-7	/	/	/
COc1ccccc1NC(=O)Nc1nc2ccc(S(N)(=O)=O)cc2s1	11	-2	48*	10*	15*	6.3*
COc1ccc(C(=O)Nc2cccc(-c3cnc4ccccc4n3)c2)cc1	7	-11	37	8.4*	-3	3
COc1ccc(/C(C)=N/NC(=O)c2ccncc2)cc1	12	0	0	0	/	/
CO[C@@H]1CN(C)C(=O)c2cc(NC(=O)Nc3cccc(F)c3)ccc2OC[C@H](C)N(C(=O)Nc2c(C)noc2C)C[C@@H]1C	/	/	1	/	/	/
CC(C)c1cn(CC[C@@H]2CC[C@H](NC(=O)C3CC3)[C@@H](CO)O2)nn1	/	/	-4	/	/	/
Cc1ccc(/C=C/c2nc3ccccc3c(=O)[nH]2)cc1	8	-11	-56	8.7*	9.6*	5.8*
COCCNc1nc2cc(-c3ccccc3OC)sc2c(=O)n1C	-4	2	1	-2	/	/
Cc1cccnc1NC(=O)/C=C/c1ccc2c(c1)OCO2	-2	7	37	2	/	/
Cc1ccccc1N=Nc1c(C)[nH]n(C(N)=S)c1=O	-4	-3	12	14*	0	2
COc1cc2c(cc1NC(=O)c1ccco1)CCCC2	11	-10	76*	10*	7.9*	11*
C[C@H]1CN([C@@H](C)CO)C(=O)c2cccc(NC(=O)C3CCCCC3)c2O[C@@H]1CN(C)S(C)(=O)=O	/	/	0	/	/	/
Oc1cccc(Nc2nc(O)c(/C=C3\C=Nc4ccccc43)s2)c1	6	3	59*	11*	15*	6.5*
CCCC(=O)O[C@]1(C(=O)COC(C)=O)CC[C@H]2[C@@H]3C[C@H](F)C4=CC(=O)C=C[C@]4(C)[C@@]3(F)[C@@H](O)C[C@@]21C	5	-5	-5	11*	-3	2
Cc1ccc(Nc2nnc(SCC(=O)Nc3cccc(S(=O)(=O)N4CCCCC4)c3)s2)cc1	6	15	/	-1	/	/
O=C(CSc1nc2ccc(Nc3nc(N4CCOCC4)nc(N4CCOCC4)n3)cc2s1)Nc1ccccc1	0	-1	/	1	/	/
Cc1nc(N2CCOCC2)nc(Oc2ccccc2)c1[N+](=O)[O-]	-5	7	/	11*	1	-2
COc1ccc(C2N(c3cc(Cl)ccc3OC)C(=O)C3CCCN32)c(OC)c1 (stereo not drawn)	0	7	1	9.5*	3	0
Cc1ccc(S(=O)(=O)Nc2ccc3c(c2)C(=O)N([C@H](C)CO)C[C@@H](C)[C@@H](CN(C)C(=O)Cc2ccccc2)OCCCC[C@H](C)O3)cc1	/	/	8	/	/	/
CC(=O)c1nn(-c2cccc(Br)c2)cc1C(=O)c1ccco1	6	-7	-2	8.4*	-3	1
COCc1ccc(C(=O)N(C)CC2CCCN(CCc3ccc(OC)cc3)C2)o1 (stereo not drawn)	7	0	50*	9.8*	4	5
COc1ccc(CCn2c(SCCN3CCCCC3)nc3ccccc3c2=O)cc1OC	-9	-21	-8	13*	2	2

From PubChem
